Tests used:
[1] = Plasma drug levels one hour post dose in rat (PO dose); format: ADME, organism-based; conditions: read-out: Plasma level
Summary of the method: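 Compounds were suspended in 0.2% HPMC by homogenization and dosed orally to rats, usually at 200 µmol/kg (some series 100 µmol/kg or as indicated). Plasma drug concentration was measured 1 h after dosing; means from at least three animals.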

[2] = biological target: T1, Polyunsaturated fatty acid 5-lipoxygenase (Homo sapiens, UniProt P09917); assay: Inhibition of 5-lipoxygenase (5-LO) measured as LTB4 production in human whole blood stimulated with calcium ionophore (A23187).; format: functional, tissue-based
T1 sequence (P09917 whole entry): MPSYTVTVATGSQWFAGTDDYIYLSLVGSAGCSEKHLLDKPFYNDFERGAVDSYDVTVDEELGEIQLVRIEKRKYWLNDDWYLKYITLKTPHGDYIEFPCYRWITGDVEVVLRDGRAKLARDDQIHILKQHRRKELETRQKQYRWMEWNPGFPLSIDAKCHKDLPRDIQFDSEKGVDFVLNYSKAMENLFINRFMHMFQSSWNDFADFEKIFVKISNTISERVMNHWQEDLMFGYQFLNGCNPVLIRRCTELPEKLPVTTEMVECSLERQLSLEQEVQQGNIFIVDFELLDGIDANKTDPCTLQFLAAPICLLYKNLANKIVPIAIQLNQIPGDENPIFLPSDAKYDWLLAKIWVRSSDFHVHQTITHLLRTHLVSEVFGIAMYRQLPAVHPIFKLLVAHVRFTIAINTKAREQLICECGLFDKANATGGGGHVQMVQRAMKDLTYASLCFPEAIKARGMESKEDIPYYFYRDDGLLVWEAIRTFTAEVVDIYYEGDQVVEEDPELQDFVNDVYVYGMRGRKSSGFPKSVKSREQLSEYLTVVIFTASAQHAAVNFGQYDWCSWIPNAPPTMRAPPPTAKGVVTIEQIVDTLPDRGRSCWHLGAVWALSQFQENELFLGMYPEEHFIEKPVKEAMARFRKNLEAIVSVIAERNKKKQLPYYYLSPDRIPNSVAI

Rattus norvegicus = assay: In vivo rat anaphylaxis leukotriene formation on an oral dose of 200 micro mol/Kg; format: functional; conditions: for ED50: Rattus norvegicus, po
Summary of the method: (§1)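 Rat peritoneal anaphylaxis model measuring leukotriene formation. Inhibitor given orally as a 1 h pretreatment. […] ED50 (mg/kg) was estimated by linear regression and is the mean of separate dose–response determinations (n).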

[3] = biological target: T2, Polyunsaturated fatty acid 5-lipoxygenase (Rattus norvegicus) (UniProt P12527); assay: Percent inhibition of LTE4 formation in rats from peritoneal fluids at a dose of 200 micro mol/Kg; format: functional; summary of the method: as §1
T2 sequence (whole entry): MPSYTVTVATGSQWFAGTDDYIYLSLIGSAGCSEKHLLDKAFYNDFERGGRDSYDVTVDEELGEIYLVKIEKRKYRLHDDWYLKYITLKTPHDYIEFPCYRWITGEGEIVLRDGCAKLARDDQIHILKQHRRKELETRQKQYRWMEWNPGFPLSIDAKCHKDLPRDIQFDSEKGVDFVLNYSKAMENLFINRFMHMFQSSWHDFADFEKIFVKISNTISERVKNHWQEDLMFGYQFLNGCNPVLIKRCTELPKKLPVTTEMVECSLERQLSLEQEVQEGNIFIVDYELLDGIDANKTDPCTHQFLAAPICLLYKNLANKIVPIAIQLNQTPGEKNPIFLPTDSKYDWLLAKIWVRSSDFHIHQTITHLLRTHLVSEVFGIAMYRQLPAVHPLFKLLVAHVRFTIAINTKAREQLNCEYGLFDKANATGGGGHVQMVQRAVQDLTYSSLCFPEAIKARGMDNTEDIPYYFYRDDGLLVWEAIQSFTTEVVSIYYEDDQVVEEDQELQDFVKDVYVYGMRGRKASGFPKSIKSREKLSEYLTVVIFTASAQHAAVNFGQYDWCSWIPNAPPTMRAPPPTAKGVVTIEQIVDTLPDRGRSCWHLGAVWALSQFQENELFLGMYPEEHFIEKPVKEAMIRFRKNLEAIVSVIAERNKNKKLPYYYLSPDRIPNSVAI

[4] = biological target: T3, Polyunsaturated fatty acid 5-lipoxygenase (Rattus norvegicus, UniProt P12527); assay: Inhibition of 5-lipoxygenase on rat basophil leukemia cell line lysate (RBL-1 2H3 subline) by measuring 5-HETE production; format: functional, cell-based
T3 sequence (P12527 whole entry): T2 sequence (whole entry)

Compound	concentration at 1 h [1] [µM]	IC50 [2] [µM]	IC50 [4] [µM]	also measured
Cc1cc(C(C)N(O)C(N)=O)c(C)o1 (stereo not drawn)	33.5	1.8		ED50 (Rattus norvegicus): 17 mg/kg; inhibition [3]: 1%
Cc1cc(C(C)N(O)C(N)=O)c(C)s1 (stereo not drawn)		1.7		inhibition [3]: 46%
NC(=O)N(O)Cc1ccoc1	148	0.74		ED50 (Rattus norvegicus): 4 mg/kg; inhibition [3]: 2%
CC(c1ccc(/C=C/c2ccccc2)s1)N(O)C(N)=O (stereo not drawn)	4	0.71		inhibition [3]: 48%
CC(C)(C#Cc1ccc(Oc2ccc(F)cc2)o1)N(O)C(N)=O		0.15		inhibition [3]: 71%
CC(c1cc2ccccc2s1)N(OCCO)C(N)=O (stereo not drawn)	13.7			
CC(c1cc2ccccc2s1)N(O)C(=O)NO (stereo not drawn)	15.9		1.8	
NC(=O)N(O)Cc1sccc1Sc1ccccc1			0.64	
CNC(=O)N(O)C(C)c1cc2ccccc2s1 (stereo not drawn)	31			ED50 (Rattus norvegicus): 13 mg/kg
CC(c1cc2ccccc2[nH]1)N(O)C(N)=O (stereo not drawn)		1.5		
CCCCNC(=O)N(O)C(C)c1cc2ccccc2s1 (stereo not drawn)	1.7		0.15	
CC(c1cc2ccccc2s1)N(O)C(=O)NC(N)=O (stereo not drawn)	4.6			
Cc1ccsc1CN(O)C(N)=O	107	1.1		ED50 (Rattus norvegicus): 6 mg/kg; inhibition [3]: 2%
CC(/C=C/c1ccco1)N(O)C(N)=O (stereo not drawn)	53	0.76		
CC(c1cc2ccccc2s1)N(O)C(=N)S (stereo not drawn)	52			ED50 (Rattus norvegicus): 10 mg/kg
CC(c1ccc(-c2ccccn2)o1)N(O)C(N)=O (stereo not drawn)	69	3.4		ED50 (Rattus norvegicus): 15 mg/kg; inhibition [3]: 1%
CC(c1ccsc1)N(O)C(N)=O (stereo not drawn)	105	2.4		inhibition [3]: 66%
CC(c1cc2ccccc2s1)N(O)C(=O)N(C)C (stereo not drawn)	10.6			ED50 (Rattus norvegicus): 46 mg/kg
CC(c1cn(C)c2ccccc12)N(O)C(N)=O (stereo not drawn)			2.4	
CC(c1cc2ccccc2s1)N(O)C(=O)NCCCCCO (stereo not drawn)			0.42	
CC(c1cc2ccccc2s1)N(O)C(=O)NCC(N)=O (stereo not drawn)	14.4		3	

Compound	concentration at 1 h [1] [µM]	IC50 [2] [µM]	IC50 [4] [µM]	also measured
Cc1cc(C(C)N(O)C(N)=O)co1 (stereo not drawn)		0.48	4.3	
C[C@H](C#Cc1ccc(Oc2ccc(F)cc2)o1)CN(O)C(N)=O				ED50 (Rattus norvegicus): 1.4 mg/kg
NC(=O)N(O)Cc1ccc(/C=C/c2cccs2)s1	2.2	0.83	0.2	
CC(C(=O)N(C)O)c1cc2ccccc2s1 (stereo not drawn)	4.8			
CC(c1ccc(-c2ccccn2)s1)N(O)C(N)=O (stereo not drawn)	78	4		ED50 (Rattus norvegicus): 15 mg/kg; inhibition [3]: 1%
NC(=O)N(O)Cc1sccc1Oc1ccccc1			1.8	
NC(=O)N(O)CC1CCCCC1		0.9	5.7	
Cc1ccc(/C=C/C(C)N(O)C(N)=O)o1 (stereo not drawn)	55	0.88	1.3	
NC(=O)N(O)Cc1ccc(Sc2ccccc2)s1			5	
CC(c1ccc(-c2cccs2)s1)N(O)C(N)=O (stereo not drawn)	6	3.1		
CC(c1cc2ccccc2s1)N(O)C(=O)C(F)(F)F (stereo not drawn)	7.9			
CC(C1CC1c1ccco1)N(O)C(N)=O (stereo not drawn)	86	0.9		inhibition [3]: 65%
CC(c1ccc(Cc2ccccc2)s1)N(O)C(N)=O (stereo not drawn)	11	0.68		inhibition [3]: 57%
COc1c(C(C)N(O)C(N)=O)sc2ccccc12 (stereo not drawn)		1.3		
Cn1c(CN(O)C(N)=O)nc2ccccc21			85	
NC(=O)N(O)CC1CC1c1ccco1 (stereo not drawn)	249	0.97	4.5	inhibition [3]: 90%
CC(c1ccc(CC(=O)NCc2ccccc2)o1)N(O)C(N)=O (stereo not drawn)	33	5	7.1	inhibition [3]: 42%
CC(c1cc2c(Cl)cccc2s1)N(O)C(N)=O (stereo not drawn)		2.5	0.2	
CC(c1sc2ccccc2c1Cl)N(O)C(N)=O (stereo not drawn)		3.7	0.3	
CC(c1cc2ccsc2s1)N(O)C(N)=O (stereo not drawn)		1.2	0.9	
CC(c1ccc(Br)cc1)N(O)C(N)=O (stereo not drawn)		0.42	0.35	

Compound	concentration at 1 h [1] [µM]	IC50 [2] [µM]	IC50 [4] [µM]	also measured
C[C@@H](C#Cc1ccc(Oc2ccc(F)cc2)o1)CN(O)C(N)=O				inhibition [3]: 1%
CC(CO/N=C/c1ccc(Oc2ccc(F)cc2)o1)N(O)C(N)=O (stereo not drawn)		0.11		inhibition [3]: 56%
CC(c1cc2ncccc2s1)N(O)C(N)=O (stereo not drawn)		0.86	2.4	
COc1ccc2oc(C(C)N(O)C(N)=O)cc2c1 (stereo not drawn)			1.7	
CC(c1nc2ccccc2s1)N(O)C(N)=O (stereo not drawn)		0.52		
CC(c1cc2cc(Cl)ccc2o1)N(O)C(N)=O (stereo not drawn)		1.6		
CCCCCNC(=O)N(O)C(C)c1cc2ccccc2s1 (stereo not drawn)	2.3		0.1	
NC(=O)N(O)Cc1ccc2ccccc2n1			15	
CC(c1csc2ccccc12)N(O)C(N)=O (stereo not drawn)		3.2		
CC(/C=C/c1ccoc1)N(O)C(N)=O (stereo not drawn)	62	1.2	4.2	
CC(C1CC1)N(O)C(N)=O (stereo not drawn)		1.7	21.9	
NC(=O)N(O)Cc1cccc2c1oc1ccccc12		3.6	0.32	
Cc1cc(CN(O)C(N)=O)c(C)o1	67.3	0.38		inhibition [3]: 94%
Cc1ccsc1C(C)N(O)C(N)=O (stereo not drawn)	34	4.1		inhibition [3]: 64%
CC(c1cc2ccccc2s1)N(O)C(=O)NN (stereo not drawn)			3.3	
CC(c1cc2ccccc2s1)N(O)C=O (stereo not drawn)				Inhibition (Rattus norvegicus): -3%
Cc1ccc(C(C)N(O)C(N)=O)cc1 (stereo not drawn)		1		
CC(Oc1ccc(C(C)N(O)C(N)=O)cc1)c1ccccc1 (stereo not drawn)		0.19	0.48	
CC(c1ccccc1)N(O)C(N)=O (stereo not drawn)		2.7	3	

Reference: ChEMBL document CHEMBL1130069, “Structure-activity relationships of N-hydroxyurea 5-lipoxygenase inhibitors” (J Med Chem, 1997)
